OX1R antag-1 = blocks the human orexin 1 receptor; OX1R-expressing cells, FRET antagonist read-out; 1.8% of 330,000 active; AID 485270; inhibition, % at 6.6 µM; O43613; in the data active means inhibition mostly above about 38%, no sharp cut-off; inactive means mostly below about 40%;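 further: 0% = agonist challenge alone and 100% = reference antagonist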
Target sequence (O43613 whole entry, looked up): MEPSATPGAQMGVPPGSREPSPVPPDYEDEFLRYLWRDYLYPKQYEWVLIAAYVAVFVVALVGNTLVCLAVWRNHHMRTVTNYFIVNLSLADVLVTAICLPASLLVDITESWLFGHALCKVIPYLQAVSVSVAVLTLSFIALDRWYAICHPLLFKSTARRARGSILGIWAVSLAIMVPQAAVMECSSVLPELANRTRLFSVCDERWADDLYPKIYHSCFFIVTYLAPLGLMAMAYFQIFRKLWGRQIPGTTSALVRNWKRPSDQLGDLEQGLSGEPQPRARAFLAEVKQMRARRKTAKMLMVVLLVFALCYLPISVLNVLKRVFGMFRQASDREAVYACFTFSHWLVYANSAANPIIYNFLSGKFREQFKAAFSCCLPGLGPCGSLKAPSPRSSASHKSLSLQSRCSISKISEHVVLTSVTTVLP
OX1R antag-2 = antagonists of human orexin 1 receptor | 0.43% of 330,000 active | CHO/OX1R cells, Fluo-8 calcium fluorescence, orexin A | AID 434989 | O43613 | inhibition, % at 5 µM;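 active means inhibition above its plate's threshold, mean inhibition of all tested compounds on the plate plus 3 SD, cut at about 37% in these data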;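 further: 0% = orexin A challenge wells and 100% = SB-334867-A antagonist wells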
MPTP inh = inhibitors of mitochondrial permeability transition pore. isolated mouse mitochondria, Ca2+ swelling absorbance, 30 min. inhibition, % at 10 µM. 1.4% of 360,000 active. AID 602449;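 active means inhibition of 50% or more, scaled per plate between neutral and stimulator controls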;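 further: 0% = DMSO wells given calcium and 100% = 1 mM EGTA wells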
CHO parental Ca = signal in parental CHO cells, OX1R antagonist counter-screen; parental CHO-K1, ATP-induced calcium, Fluo-8 fluorescence; inhibition, % at 5.6 µM; 0.63% of 330,000 active; AID 463079;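 active means inhibition above that plate's mean sample inhibition plus 3 SD, cut at about 26% in these data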;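 further: 0% = ATP-challenged DMSO wells and 100% = DMSO wells without ATP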
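material = parental CHO cells | also added = ATP as calcium-mobilizing challenge | dosing = single point at 5.6 µM | detection = intracellular calcium via Fluo-8 no-wash fluorescent dye | read-out = % inhibition | benchmarks = low control ATP plus DMSO, high control DMSO only | repeats = one well per compound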
GPR7 antag = blocks human GPR7 receptor signaling. GPR7-expressing cells, fluorescence antagonist assay. inhibition, % at 4.4 µM. 1.1% of 290,000 active. P48145; in the data active means inhibition above about 16%, passing the limit was not always enough;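 further: cells stimulated with the agonist NPW; 0% = agonist with vehicle and 100% = vehicle without agonist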
GPR7 antag cf = confirmation of human GPR7 antagonists | inhibition, % at 4.4 µM | shares compounds with GPR7 antag | 52% of 2,400 active | AID 1952 | GPR7-expressing cells, calcium fluorescence antagonist mode; in the data active means inhibition above about 24%;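 further: stimulated with the GPR7 agonist NPW; 0% = agonist plus vehicle and 100% = vehicle alone without agonist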
MCHR1 antagonist = antagonizes human MCHR1, a GPR7 antagonist counter-screen. shares compounds with GPR7 antag. MCHR1-expressing cells, fluorescence antagonist assay. inhibition, % at 4.4 µM. 62% of 2,400 active; in the data active means inhibition above about 22%;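 further: 0% = vehicle with agonist and 100% = vehicle without agonist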
Active calls of the source: *; . = no result given. An excerpt weighted towards active compounds, which were near 3.8% of everything screened.

SMILES	OX1R antag-1	OX1R antag-2	MPTP inh	CHO parental Ca	GPR7 antag	GPR7 antag cf	MCHR1 antagonist
O=C(NCCc1ccccc1)c1cc(=O)c2ccccc2o1	7	-17	2	-10	-5	.	.
CCN(CC)C(=O)CSC(Nc1ccc(F)cc1)=C(C#N)C#N	7	1	4	9	-9	.	.
Cc1ccccc1C1=NC(C(F)(F)F)(C(F)(F)F)c2c(n(C)c(=O)n(C)c2=O)N1	18	-12	2	-3	-16	.	.
N#C/C(=C\Nc1ccc2c(c1)OCCO2)c1nc(-c2ccccc2)cs1	9	-7	-2	-4	-5	.	.
c1ccc2[nH]c(CSc3ncnc4c3oc3ccccc34)nc2c1	23	12	31	-10	-3	.	.
NCC12CC3CC(C1)CC(c1ccc(Br)cc1)(C3)C2	2	-8	1	-4	48*	29*	33*
CCOC(=O)c1[nH]c(C)c(C(=O)OCC)c1C	15	-8	-2	-17	-10	.	.
CC(C)(C)[C@H]1COC(=O)[C@H](Cc2ccc(F)cc2)CC/C=C/C[C@@H](CC(=O)N[C@H](CO)Cc2ccccc2)C(=O)N1	3	-19	-2	-11	.	.	.
Nc1nc2n(n1)C(c1cccc(Br)c1)CC(c1ccc(F)cc1)N2 (configuration not stated)	14	-13	-1	-7	35*	18	4
Cc1cccc(NC(=O)C2(c3ccc([N+](=O)[O-])cc3)CCCC2)c1	27	41	25	36*	33*	36*	36*
COc1ccc(-c2cn[nH]c2-c2ccc(OCc3ccc([N+](=O)[O-])cc3)cc2O)cc1OC	30	5	19	-6	0	.	.
CC(=O)N(C)c1ccc(NC(=O)CCN2C(=O)c3ccccc3C2=O)cc1	16	-13	1	-1	-12	.	.
O=C1c2cccc3c([N+](=O)[O-])ccc(c23)C(=O)N1c1ccc(Cl)cn1	51*	45	1	35*	33*	100*	104*
N#Cc1ccccc1COC(=O)CCC(=O)c1cccs1	-2	-3	-1	7	.	.	.
Cc1ccc(-n2cccn2)c(CN2CCC(CO)(CCc3ccccc3)CC2)c1	.	.	0	.	21*	32*	28*
COc1ccc(OC)c(N/C(C)=C/C(=O)c2ccc(Br)cc2)c1	39	-36	2	-21	-3	.	.
O=C(c1nn2c(C(F)(F)F)cc(-c3ccccc3)nc2c1Cl)N1CCOCC1	7	-29	3	-14	-8	.	.
Cc1c(C(=O)N2CCN(c3ccc(F)cc3)CC2)sc2ncnc(N3CCN(c4ccccn4)CC3)c12	26	-8	0	-2	23*	16	70*
COc1ccc(CCNC2=C(Cl)C(=O)N(CCc3ccccc3)C2=O)cc1OC	23	-26	0	-14	-8	.	.
CCc1ccc2[nH]c(=O)c(CN(Cc3ccccc3OC)Cc3nnnn3Cc3ccco3)cc2c1	48	-20	-1	-21	-10	.	.
CCCCn1c(N)c(N(Cc2ccccc2OC)C(=O)COc2ccccc2C#N)c(=O)[nH]c1=O	12	-2	0	-13	27*	2	3
CCCC(CCC)C(=O)Nc1ccc2c(c1)N(C(=O)CN1CCN(C)CC1)c1ccccc1CC2	31	-15	0	-16	58*	39*	22*
C=CCn1c(O)c(C2=c3ccccc3=NC2=O)c2ccccc21	28	16	-1	10	38*	46*	86*
CC(C)Cn1c(SCC(=O)Nc2cccnc2Cl)nnc1-c1ccco1	5	-34	0	-15	.	.	.
COc1ccccc1N1CN(CCc2ccccc2)CNC1=S	17	-5	1	-19	30*	5	-2
CCCC[N+](CC#CCO)(CC#Cc1ccccc1)CCCC	5	5	1	-2	25*	25*	26*
CN(CCc1ccccn1)C(=O)CCC1CCCN(C(=O)c2c3c(nn2C)CCCC3)C1 (configuration not stated)	9	-23	1	-14	-2	.	.

Assay outcomes (PubChem)
